# Laboratory results as given in ChEMBL document CHEMBL3612041, “Combating highly resistant emerging pathogen Mycobacterium abscessus and Mycobacterium tuberculosis with novel salicylanilide esters and carbamates” (Eur J Med Chem, 2015).
# pIC50: −log10 of the molar value.
# Key:
# [1] = test system: Mycobacteroides abscessus; assay: Potency index, ratio of gentamicin MIC to compound MIC for Mycobacterium abscessus ATCC 19977; assay type: functional
# [2] = Selectivity index, ratio of IC50 for human MONO-MAC-6 cells to MIC for Mycobacterium tuberculosis H37Rv ATCC 27294; assay type: toxicity; settings: read-out: Selectivity Index
# [3] = test system: Mycobacteroides abscessus; assay: Potency index, ratio of ciprofloxacin MIC to compound MIC for Mycobacterium abscessus ATCC 19977; assay type: functional
# [4] = Selectivity index, ratio of IC50 for human MONO-MAC-6 cells to MIC for Mycobacterium abscessus ATCC 19977; assay type: toxicity; settings: read-out: Selectivity Index
# [5] = Solubility of the compound in RPMI-1640/Sula media by spectrophotometric analysis; assay type: physicochemical
# Method in brief: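 Solubility measured under assay conditions in RPMI and Sula media with 1 v/v% DMSO. Undissolved compound removed on a PVDF filter. 120 µL filtrate mixed with 80 µL acetonitrile, and concentration measured spectrophotometrically.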
# MONO-MAC-6 = assay: Cytostatic activity against human MONO-MAC-6 cells assessed as cell viability after 16 hrs by MTT assay; assay type: cell-based; settings: MONO-MAC-6, 16 h
# Method in brief: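 MonoMac6 cells kept in RPMI-1640 with 10% FCS, 2 mM L-glutamine and gentamycin at 37 °C, 5% CO2. Cells plated 10⁵ per well and treated after 24 h for 16 h in serum-free RPMI (1.0 v/v% DMSO), 5×10⁻² to 10² µM. MTT at 367 µg/mL final for 3.5 h, crystals dissolved in DMSO, OD540 minus OD620. Cytotoxicity % versus untreated control fitted sigmoidally for IC50. Two independent experiments, 4–8 parallels.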
# [6] = test system: Mycobacteroides abscessus; assay: Antimycobacterial activity against Mycobacterium abscessus ATCC 19977 after 7 days by serial dilution method; assay type: functional; settings: for MIC: Mycobacteroides abscessus, ATCC 19977, 168 h
# Method in brief: (§1)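 Serial dilution in in-house Sula semisynthetic medium, pH 6.5. Compounds added as DMSO solutions at 10 doses, final 0.05–100 µg/mL. Incubation at 37 °C, 7 days for M. abscessus and 28 days for M. tuberculosis strains. MIC taken as the lowest concentration giving visible growth inhibition, confirmed by CFU on drug-free Löwenstein-Jensen medium after further equal incubation. Repeated at least twice.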
# [7] = test system: Mycobacterium tuberculosis; assay: Antimycobacterial activity against Mycobacterium tuberculosis H37Rv ATCC 27294 after 28 days by serial dilution method; assay type: functional; settings: for MIC: Mycobacterium tuberculosis, H37Rv ATCC 27294, 672 h; method in brief: as §1
# [8] = Retention time of the compound in serum-free RPMI-1640 medium containing 10% DMSO at 0.5 mg/ml after 5 hrs by RP-HPLC analysis; assay type: physicochemical
# Method in brief: (§2)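 Stability in serum-free RPMI-1640 with 10% DMSO at 0.5 mg/ml, monitored by RP-HPLC on a C18 column. Gradient of 0.1% TFA water/acetonitrile-water, 1 ml/min, ambient temperature. Peaks identified by ESI-MS.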
# [9] = Drug level in serum-free RPMI-1640 medium treated with [4-bromo-2-[[4-(trifluoromethyl)phenyl]carbamoyl]phenyl] 5-chloropyrazine-2-carboxylate at 0.75 mg/ml after 29 hrs by ESI-MS spectra analysis; assay type: physicochemical
# [10] = Retention time of the compound in serum-free RPMI-1640 medium containing 10% DMSO at 0.5 mg/ml after 30 mins by RP-HPLC analysis; assay type: physicochemical; settings: 0.5 h; method in brief: as §2
# [11] = Retention time of the compound in DMSO at 0.75 mg/ml measured after 29 hrs by RP-HPLC analysis; assay type: physicochemical
# Method in brief: (§3)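 Stability in DMSO at 0.75 mg/ml, monitored by RP-HPLC on a C18 4.6×150 mm column. Gradient 0–100% B (A: 0.1% TFA in water; B: 0.1% TFA in acetonitrile-water 80:20), 1 ml/min, ambient temperature. Sampled at 0 min and after 29 h, detection at 280 or 220 nm.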
# [12] = Half life of the compound in serum-free RPMI-1640 medium at 0.75 mg/ml by RP-HPLC analysis; assay type: ADME
# [13] = Retention time of the compound in DMSO at 0.75 mg/ml measured at 0 min by RP-HPLC analysis; assay type: physicochemical; settings: 0 h; method in brief: as §3
# [14] = Drug level in serum-free RPMI-1640 medium treated with [4-bromo-2-[[4-(trifluoromethyl)phenyl]carbamoyl]phenyl] N-(3-chloropropyl)carbamate at 0.75 mg/ml after 6 hrs by RP-HPLC analysis; assay type: physicochemical
SMILES,Ratio [1],selectivity ratio [2],Ratio [3],selectivity ratio [4],solubility [5],pIC50 (MONO-MAC-6),Activity [6],MIC [6],Activity [7],MIC [7],Retention_time [8],Drug metabolism [9],Retention_time [10],Retention_time [11],half-life at 0.75 mg/ml [12],Retention_time [13],Drug metabolism [14]
O=C(NCCCl)Oc1ccc(Br)cc1C(=O)Nc1ccc(Cl)c(Cl)c1,53,34.5,15,34.5,< 50 µM,5.16,0 CFU,0.2 µM,2 CFU,0.2 µM,–,–,–,–,–,–,–
O=C(O)c1cnc(Cl)cn1,–,–,–,–,< 500 µM,–,–,> 633 µM,–,> 633 µM,12.3 min,metabolite_detected,–,–,–,–,–
O=C(Oc1ccc(Br)cc1C(=O)Nc1ccc(C(F)(F)F)cc1)c1cnc(Cl)cn1,–,1.1,–,0.2,< 100 µM,5.96,0 CFU,5 µM,0 CFU,1 µM,24 min,–,24 min,24 min,3.7 h,24 min,–
O=C(NCCCCl)Oc1ccc(Cl)cc1C(=O)Nc1ccc(C(F)(F)F)cc1,53,17.6,15,44,< 50 µM,5.06,0 CFU,0.2 µM,1 CFU,0.5 µM,–,–,–,–,–,–,–
O=C(NCCCCl)Oc1ccc(Br)cc1C(=O)Nc1ccc(C(F)(F)F)cc1,53,5.7,15,28.5,< 50 µM,5.24,0 CFU,0.2 µM,8 CFU,1 µM,–,–,22.6 min,22.6 min,0.183 h,22.6 min,–
O=C(NCCCl)Oc1ccc(Br)cc1C(=O)Nc1ccc(C(=O)c2ccccc2)cc1,–,3.1,–,0.6,< 50 µM,4.60,0 CFU,40 µM,2 CFU,8 µM,–,–,–,–,–,–,–
O=C(NCCCCl)Oc1ccc(Cl)cc1C(=O)Nc1ccc(C(=O)c2ccccc2)cc1,–,1.9,–,0.4,< 50 µM,4.79,0 CFU,42.5 µM,3 CFU,8.5 µM,–,–,–,–,–,–,–
O=C(Oc1ccc(Br)cc1C(=O)Nc1ccc(Cl)c(Cl)c1)c1cnc(Cl)cn1,–,2.9,–,5.7,< 100 µM,5.24,0 CFU,1 µM,1 CFU,2 µM,–,–,–,–,–,–,–
O=C(Nc1ccc(C(F)(F)F)cc1)c1cc(Br)ccc1O,–,5.4,–,0.5,< 100 µM,5.12,0 CFU,13.9 µM,2 CFU,1.4 µM,–,metabolite_detected,–,–,–,–,metabolite_detected
CCCNC(=O)Oc1ccc(Cl)cc1C(=O)Nc1ccc(C(=O)c2ccccc2)cc1,–,2,–,0.8,< 50 µM,4.73,0 CFU,22.9 µM,3 CFU,9.2 µM,–,–,–,–,–,–,–
O=C(NCCCCl)Oc1ccc(Br)cc1C(=O)Nc1ccc(C(=O)c2ccccc2)cc1,–,1.4,–,0.3,< 50 µM,4.90,0 CFU,38.9 µM,2 CFU,8.7 µM,–,–,–,–,–,–,–
O=C(NCCCl)Oc1ccc(Cl)cc1C(=O)Nc1ccc(C(=O)c2ccccc2)cc1,–,4.3,–,0.9,< 50 µM,4.42,0 CFU,43.6 µM,2 CFU,8.7 µM,–,–,–,–,–,–,–
